This is an account of results in ChEMBL document CHEMBL1151781, “Selectivity of inhibitors of endocannabinoid biosynthesis evaluated by activity-based protein profiling” (Bioorg Med Chem Lett, 2008).

For experiment [1], the target named is T1, Platelet-activating factor acetylhydrolase (Mus musculus) (UniProt Q60963).
T1 sequence (whole entry): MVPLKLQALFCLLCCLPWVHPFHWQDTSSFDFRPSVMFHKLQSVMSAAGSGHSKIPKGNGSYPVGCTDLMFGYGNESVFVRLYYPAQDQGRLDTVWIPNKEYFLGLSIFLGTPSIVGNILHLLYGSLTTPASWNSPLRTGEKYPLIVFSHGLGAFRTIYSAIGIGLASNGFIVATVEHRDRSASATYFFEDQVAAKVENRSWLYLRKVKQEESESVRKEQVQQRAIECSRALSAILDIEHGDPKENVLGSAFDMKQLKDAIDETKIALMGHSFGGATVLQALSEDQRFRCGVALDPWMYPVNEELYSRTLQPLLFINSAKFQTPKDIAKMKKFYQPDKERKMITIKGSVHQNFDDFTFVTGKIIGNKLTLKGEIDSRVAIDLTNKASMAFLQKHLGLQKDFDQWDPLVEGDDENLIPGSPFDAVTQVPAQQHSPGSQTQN
To be noted: Brain, 50 uM.

Experiment [2] concerns the target T2, Lysophosphatidylserine lipase ABHD12 (Mus musculus) (UniProt Q99LR1).
T2 sequence (whole entry): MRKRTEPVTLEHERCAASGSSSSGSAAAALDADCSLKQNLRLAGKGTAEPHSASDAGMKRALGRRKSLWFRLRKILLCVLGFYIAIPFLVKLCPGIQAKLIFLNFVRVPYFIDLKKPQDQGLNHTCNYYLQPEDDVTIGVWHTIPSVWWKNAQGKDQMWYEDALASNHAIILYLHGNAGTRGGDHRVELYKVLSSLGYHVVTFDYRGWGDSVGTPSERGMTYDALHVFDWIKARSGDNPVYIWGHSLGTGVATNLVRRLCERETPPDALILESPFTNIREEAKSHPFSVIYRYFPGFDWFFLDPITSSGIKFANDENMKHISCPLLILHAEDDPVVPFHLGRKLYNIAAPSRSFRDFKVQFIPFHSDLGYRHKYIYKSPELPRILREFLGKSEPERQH
The note with it: Brain, 5 uM.

Experiment [3] addresses T3, Neutral cholesterol ester hydrolase 1 (Mus musculus) (UniProt Q8BLF1).
T3 sequence (whole entry): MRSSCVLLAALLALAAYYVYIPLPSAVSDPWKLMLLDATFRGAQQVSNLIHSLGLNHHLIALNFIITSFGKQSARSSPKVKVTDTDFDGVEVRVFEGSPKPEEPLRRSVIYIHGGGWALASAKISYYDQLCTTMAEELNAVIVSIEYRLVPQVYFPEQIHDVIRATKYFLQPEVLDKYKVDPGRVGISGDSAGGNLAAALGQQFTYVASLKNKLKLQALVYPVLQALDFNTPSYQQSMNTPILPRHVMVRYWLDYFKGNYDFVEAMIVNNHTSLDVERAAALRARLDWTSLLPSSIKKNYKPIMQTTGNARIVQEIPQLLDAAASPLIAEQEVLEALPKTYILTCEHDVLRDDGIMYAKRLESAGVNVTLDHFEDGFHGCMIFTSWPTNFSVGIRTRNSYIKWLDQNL
As to the kind of experiment: Inhibition of KIAA1363 in mouse brain assessed as reduction in spectral count at 50 uM treated for 30 mins by ABPP-MudPIT assay relative to control. Type of experiment: tissue-based. The essentials: (§1)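 Mouse brain proteome was treated with inhibitor at the stated single concentration, or DMSO as control, for 30 min. FP-biotin (5 μM) was then added for 120 min, followed by avidin enrichment and LC-MS (ABPP-MudPIT). Runs were in triplicate. Only hydrolases with >15 average spectral counts in control were quantified. Blockade is the percent reduction in average spectral counts versus DMSO; >60% defined a target.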

Experiment [4] addresses T4, Fatty-acid amide hydrolase 1 (Mus musculus) (UniProt O08914).
T4 sequence (whole entry): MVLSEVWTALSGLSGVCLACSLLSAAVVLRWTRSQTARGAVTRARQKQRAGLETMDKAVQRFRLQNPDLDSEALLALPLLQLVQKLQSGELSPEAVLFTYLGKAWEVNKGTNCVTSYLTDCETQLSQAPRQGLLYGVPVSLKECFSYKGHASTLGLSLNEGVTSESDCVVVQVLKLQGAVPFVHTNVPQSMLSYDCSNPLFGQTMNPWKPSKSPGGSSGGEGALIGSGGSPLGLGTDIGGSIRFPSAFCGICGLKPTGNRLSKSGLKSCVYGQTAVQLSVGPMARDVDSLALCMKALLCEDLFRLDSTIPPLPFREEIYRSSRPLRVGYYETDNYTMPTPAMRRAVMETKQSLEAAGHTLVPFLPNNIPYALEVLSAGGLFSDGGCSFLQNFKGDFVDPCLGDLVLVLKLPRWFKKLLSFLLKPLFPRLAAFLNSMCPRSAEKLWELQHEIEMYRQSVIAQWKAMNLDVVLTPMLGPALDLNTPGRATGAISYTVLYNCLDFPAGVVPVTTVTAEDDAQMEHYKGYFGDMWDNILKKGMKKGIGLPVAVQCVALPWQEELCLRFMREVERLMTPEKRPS
The experiment in a line: Inhibition of FAAH in mouse brain assessed as reduction in spectral count at 50 uM treated for 30 mins by ABPP-MudPIT assay relative to control. It is filed as tissue-based. The essentials:
as §1

Where only a bound is given, the exact number is not on record here.

For orientation: inhibition means the change of the read-out against control, counted positive when it falls. Consider `CCCCCCCCCCC[C@@H](C[C@@H]1OC(=O)[C@H]1CCCCCC)OC(=O)[C@H](CC(C)C)NC=O` [ORLISTAT], for which the inhibition in experiment [1] and in experiment [2] was above 60% in each case.
Take `O=C(NCCCCCCNC(=O)ON=C1CCCCC1)ON=C1CCCCC1`: the inhibition in experiment [3] and in experiment [4] was above 60% each time.
